Assay results as given in ChEMBL document CHEMBL1240350, “In vitro activity of CEM-101 against Streptococcus pneumoniae and Streptococcus pyogenes with defined macrolide resistance mechanisms” (Antimicrob Agents Chemother, 2010).
Values after ≈ are worked out from the molar mass of the structure shown.

How the values were obtained:
Streptococcus pneumoniae [1] = experiment: Antibacterial activity against penicillin-susceptible Streptococcus pneumoniae after overnight incubation by agar dilution method; type: functional
Outline: (§1)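 Agar dilution on Mueller-Hinton agar supplemented with 5% sheep blood. Inoculum 10^4 CFU/spot, incubated overnight at 35°C in ambient air. Test strains were clinical pneumococcal isolates. S. pneumoniae ATCC 49619 was included as the quality control strain in each run. MIC range, MIC50 and MIC90 were reported for each susceptibility category.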

Streptococcus pyogenes [2] = experiment: Antibacterial activity against macrolide-resistant Streptococcus pyogenes harboring erm(B) gene after overnight incubation by agar dilution method; type: functional
Outline: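 Agar dilution MICs on Mueller-Hinton agar with 5% sheep blood. Inoculum 10^4 CFU/spot, incubated overnight at 35°C in ambient air. Clinical S. pneumoniae or group A streptococcal isolates; resistance genotypes (erm(B), erm(A), mef(A)/mef(E)) were assigned by PCR. S. pneumoniae ATCC 49619 served as QC strain in each run. Range, MIC50 and MIC90 reported per phenotype group.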

Streptococcus pneumoniae [3] = experiment: Antibacterial activity against macrolide-resistant Streptococcus pneumoniae 3665 harboring mef(A) gene after 50 passages following overnight incubation by agar dilution method; type: functional
Streptococcus pneumoniae [4] = experiment: Antibacterial activity against macrolide-resistant Streptococcus pneumoniae 1635 harboring erm(A) gene after 14 passages following overnight incubation by agar dilution method; type: functional
Streptococcus pneumoniae [5] = experiment: Antibacterial activity against macrolide-susceptible Streptococcus pneumoniae 7127 harboring S20N mutation in L4 ribosomal protein and A105V mutation in L22 ribosomal protein after 29 passages and 10 compound-free subculturing by retest method; type: functional
Streptococcus pneumoniae [6] = experiment: Antibacterial activity against macrolide-resistant Streptococcus pneumoniae 3009 harboring mutation in 23S rRNA after 20 passages and 10 compound-free subculturing by retest method; type: functional
Streptococcus pneumoniae [7] = experiment: Antibacterial activity against macrolide-resistant Streptococcus pneumoniae 1076 harboring erm(B) and mef(A) gene after overnight incubation by agar dilution method; type: functional
Streptococcus pneumoniae [8] = experiment: Antibacterial activity against macrolide-resistant Streptococcus pneumoniae 2686 harboring mutation in L4 ribosomal protein after overnight incubation by agar dilution method; type: functional
Streptococcus pyogenes [9] = experiment: Antibacterial activity against macrolide-resistant Streptococcus pyogenes 2094 harboring erm(A) gene after 43 passages and 10 compound-free subculturing by retest method
Streptococcus pyogenes [10] = experiment: Antibacterial activity against macrolide-resistant Streptococcus pyogenes 2094 harboring erm(A) gene after 5 passages following overnight incubation by agar dilution method
Streptococcus pneumoniae [11] = experiment: Antibacterial activity against Streptococcus pneumoniae harboring erm(B) gene after overnight incubation by agar dilution method; type: functional
Outline: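 Clinical isolates collected 1998–2008, with macrolide-resistance genes confirmed by PCR. MICs by agar dilution on Mueller-Hinton agar with 5% sheep blood. Inoculum 10^4 CFU/spot, incubated overnight at 35°C in ambient air. S. pneumoniae ATCC 49619 was the quality-control strain in every run.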

Streptococcus pneumoniae [12] = experiment: Antibacterial activity against macrolide-susceptible Streptococcus pneumoniae 1077 after 43 passages following overnight incubation by agar dilution method; type: functional
Streptococcus pneumoniae [13] = experiment: Antibacterial activity against macrolide-resistant Streptococcus pneumoniae 24 harboring erm(B) gene after 14 passages following overnight incubation by agar dilution method; type: functional
Streptococcus pneumoniae [14] = experiment: Antibacterial activity against macrolide-resistant Streptococcus pneumoniae 3665 harboring mef(A) gene after 14 passages following overnight incubation by agar dilution method; type: functional
Streptococcus pneumoniae [15] = experiment: Antibacterial activity against macrolide-resistant Streptococcus pneumoniae 1635 harboring erm(A) gene after 14 passages and 10 compound-free subculturing by retest method; type: functional
Outline: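 Multistep selection by daily serial passage in subinhibitory drug concentrations. Medium was cation-adjusted Mueller-Hinton broth plus 5% lysed horse blood. Each day the next inoculum came from the tube 1–2 dilutions below the MIC whose turbidity matched the growth control, for up to 50 days. Clone MICs by CLSI macrodilution; identity to the parent confirmed by SmaI PFGE.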

[16] = Tmax in human at 400 to 500 mg; details: in vivo
Streptococcus pyogenes [17] = experiment: Antibacterial activity against macrolide-resistant Streptococcus pyogenes 237 harboring mutation in L4 ribosomal protein after 20 passages following overnight incubation by agar dilution method
Streptococcus pneumoniae [18] = experiment: Antibacterial activity against penicillin-resistant Streptococcus pneumoniae after overnight incubation by agar dilution method; type: functional; outline: as §1
Streptococcus pneumoniae [19] = experiment: Antibacterial activity against macrolide-susceptible Streptococcus pneumoniae 1077 after 15 passages following overnight incubation by […]; type: functional
Outline: (§2)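 S. pneumoniae parental strains were passaged daily in subinhibitory drug concentrations in cation-adjusted Mueller-Hinton broth with 5% lysed horse blood. Each passage was seeded from the tube 1 to 2 dilutions below the MIC whose turbidity matched the growth control. MICs of resistant clones were measured by CLSI macrodilution. Parent and clone identity was confirmed by PFGE of SmaI-digested DNA.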

Streptococcus pneumoniae [20] = experiment: Antibacterial activity against macrolide-resistant Streptococcus pneumoniae 2686 harboring mutation in L4 ribosomal protein after 25 passages following overnight incubation by […]; type: functional; outline: as §2
Streptococcus pneumoniae [21] = experiment: Antibacterial activity against macrolide-susceptible Streptococcus pneumoniae 7127 harboring S20N mutation in L4 ribosomal protein and A105V mutation in L22 ribosomal protein after 38 passages following overnight incubation […]; type: functional; outline: as §2
Streptococcus pneumoniae [22] = experiment: Antibacterial activity against macrolide-resistant Streptococcus pneumoniae 3009 harboring mutation in 23S rRNA after 50 passages following overnight incubation by agar dilution method; type: functional
Streptococcus pneumoniae [23] = experiment: Antibacterial activity against macrolide-susceptible Streptococcus pneumoniae 1077 after 50 passages following overnight incubation by agar dilution method; type: functional
Streptococcus pneumoniae [24] = experiment: Antibacterial activity against macrolide-resistant Streptococcus pneumoniae 3665 harboring mef(A) gene after 26 passages following overnight incubation by agar dilution method; type: functional
Streptococcus pneumoniae [25] = experiment: Antibacterial activity against macrolide-resistant Streptococcus pneumoniae 1635 harboring erm(A) gene after 49 passages following overnight incubation by agar dilution method; type: functional
Streptococcus pneumoniae [26] = experiment: Antibacterial activity against macrolide-resistant Streptococcus pneumoniae 2686 harboring mutation in L4 ribosomal protein after 14 passages following overnight incubation by agar dilution method; type: functional
Streptococcus pneumoniae [27] = experiment: Antibacterial activity against macrolide-susceptible Streptococcus pneumoniae 7127 harboring S20N mutation in L4 ribosomal protein and A105V mutation in L22 ribosomal protein after 15 passages following overnight incubation by agar dilution method; type: functional
Streptococcus pyogenes [28] = experiment: Antibacterial activity against macrolide-resistant Streptococcus pyogenes 2094 harboring erm(A) gene after 6 passages following overnight incubation by agar dilution method
Streptococcus pneumoniae [29] = experiment: Antibacterial activity against macrolide-susceptible Streptococcus pneumoniae 1077 after 49 passages following overnight incubation by agar dilution method; type: functional
Streptococcus pneumoniae [30] = experiment: Antibacterial activity against macrolide-resistant Streptococcus pneumoniae 2686 harboring mutation in L4 ribosomal protein after 50 passages following overnight incubation by agar dilution method; type: functional
Streptococcus pyogenes [31] = experiment: Antibacterial activity against macrolide-resistant Streptococcus pyogenes 2094 harboring erm(A) gene after 34 passages following overnight incubation by agar dilution method
Streptococcus pyogenes [32] = experiment: Antibacterial activity against macrolide-resistant Streptococcus pyogenes 237 harboring mutation in L4 ribosomal protein after 43 passages following overnight incubation by agar dilution method
[33] = Streptococcus pneumoniae, 1635, read-out: MIC

| SMILES | MIC50 (Streptococcus pneumoniae [1]) [µg/mL] | MIC90 (Streptococcus pneumoniae [1]) [µg/mL] | MIC50 (Streptococcus pyogenes [2]) [µg/mL] | MIC90 (Streptococcus pyogenes [2]) [µg/mL] | MIC (Streptococcus pneumoniae [3]) [µg/mL] | MIC (Streptococcus pneumoniae [4]) [µg/mL] | MIC (Streptococcus pneumoniae [5]) [µg/mL] | MIC (Streptococcus pneumoniae [6]) [µg/mL] | MIC (Streptococcus pneumoniae [7]) [µg/mL] | MIC (Streptococcus pneumoniae [8]) [µg/mL] | MIC (Streptococcus pyogenes [9]) [µg/mL] | MIC50 (Streptococcus pneumoniae [11]) [µg/mL] | MIC90 (Streptococcus pneumoniae [11]) [µg/mL] | MIC (Streptococcus pneumoniae [13]) [µg/mL] | MIC (Streptococcus pneumoniae [14]) [µg/mL] | MIC (Streptococcus pneumoniae [15]) [µg/mL] | MIC (Streptococcus pneumoniae [15]; [33]) [µg/mL] | MIC50 (Streptococcus pneumoniae [18]) [µg/mL] | MIC (Streptococcus pneumoniae [22]) [µg/mL] | other results |
| --- | --- | --- | --- | --- | --- | --- | --- | --- | --- | --- | --- | --- | --- | --- | --- | --- | --- | --- | --- | --- |
| CC[C@H]1OC(=O)[C@H](C)[C@@H](O[C@H]2C[C@@](C)(OC)[C@@H](O)[C@H](C)O2)[C@H](C)[C@@H](O[C@@H]2O[C@H](C)C[C@H](N(C)C)[C@H]2O)[C@](C)(O)C[C@@H](C)CN(C)[C@H](C)[C@@H](O)[C@]1(C)O [AZITHROMYCIN] | 4 (≈ 5.34 µM) | > 64 | > 64 | > 64 | 16 (≈ 21.4 µM) | > 64 | 1 (≈ 1.34 µM) | > 64 | > 64 | > 64 | 4 (≈ 5.34 µM) |  |  |  |  |  |  |  |  | MIC (Streptococcus pyogenes [10]): > 64 µg/mL |
| CC[C@H]1OC(=O)[C@@](C)(F)C(=O)[C@H](C)[C@@H](O[C@@H]2O[C@H](C)C[C@H](N(C)C)[C@H]2O)[C@](C)(OC)C[C@@H](C)C(=O)[C@H](C)[C@H]2N(CCCCn3cc(-c4cccc(N)c4)nn3)C(=O)O[C@]12C [SOLITHROMYCIN] | 0.03 (≈ 0.0355 µM) | 0.125 (≈ 0.148 µM) | 0.5 (≈ 0.592 µM) | 1 (≈ 1.18 µM) |  |  | 0.016 (≈ 0.0189 µM) | 0.25 (≈ 0.296 µM) | 1 (≈ 1.18 µM) | 0.03 (≈ 0.0355 µM) | 0.25 (≈ 0.296 µM) | 0.03 (≈ 0.0355 µM) | 0.5 (≈ 0.592 µM) | 0.06 (≈ 0.071 µM) | 0.5 (≈ 0.592 µM) | 0.004 (≈ 0.00473 µM) | 0.004 (≈ 0.00473 µM) |  |  | MIC (Streptococcus pneumoniae [12]): 0.06 µg/mL (≈ 0.071 µM); Tmax [16]: 4 h; MIC (Streptococcus pyogenes [17]): 0.25 µg/mL (≈ 0.296 µM) |
| CC[C@H]1OC(=O)[C@H](C)C(=O)[C@H](C)[C@@H](O[C@@H]2O[C@H](C)C[C@H](N(C)C)[C@H]2O)[C@](C)(OC)C[C@@H](C)C(=O)[C@H](C)[C@H]2N(CCCCn3cnc(-c4cccnc4)c3)C(=O)O[C@]12C [TELITHROMYCIN] | 0.06 (≈ 0.0739 µM) | 0.25 (≈ 0.308 µM) | 8 (≈ 9.85 µM) | 16 (≈ 19.7 µM) |  |  | 0.016 (≈ 0.0197 µM) | 0.06 (≈ 0.0739 µM) | 0.5 (≈ 0.616 µM) | 0.06 (≈ 0.0739 µM) | 0.5 (≈ 0.616 µM) | 0.06 (≈ 0.0739 µM) | 1 (≈ 1.23 µM) | 32 (≈ 39.4 µM) | 2 (≈ 2.46 µM) | 0.008 (≈ 0.00985 µM) | 0.004 (≈ 0.00493 µM) | 0.125 (≈ 0.154 µM) | 0.03 (≈ 0.0369 µM) | MIC90 (Streptococcus pneumoniae [18]): 0.5 µg/mL (≈ 0.616 µM); MIC (Streptococcus pneumoniae [19]): 0.25 µg/mL (≈ 0.308 µM); MIC (Streptococcus pneumoniae [20]): 0.5 µg/mL (≈ 0.616 µM); MIC (Streptococcus pneumoniae [21]): 0.06 µg/mL (≈ 0.0739 µM) |
| CC[C@H]1OC(=O)[C@H](C)[C@@H](O[C@H]2C[C@@](C)(OC)[C@@H](O)[C@H](C)O2)[C@H](C)[C@@H](O[C@@H]2O[C@H](C)C[C@H](N(C)C)[C@H]2O)[C@](C)(OC)C[C@@H](C)C(=O)[C@H](C)[C@@H](O)[C@]1(C)O [CLARITHROMYCIN] | 1 (≈ 1.34 µM) | > 64 | > 64 | > 64 |  |  | 0.5 (≈ 0.668 µM) | > 64 | > 64 | 8 (≈ 10.7 µM) | 8 (≈ 10.7 µM) | > 64 |  |  |  |  |  | 16 (≈ 21.4 µM) |  | MIC (Streptococcus pneumoniae [23]): 0.008 µg/mL (≈ 0.0107 µM); MIC (Streptococcus pneumoniae [24]): 16 µg/mL (≈ 21.4 µM); MIC (Streptococcus pneumoniae [25]): > 64 µg/mL; MIC (Streptococcus pneumoniae [26]): > 64 µg/mL; MIC (Streptococcus pneumoniae [27]): 16 µg/mL (≈ 21.4 µM); MIC (Streptococcus pyogenes [28]): > 64 µg/mL |
| CCC[C@@H]1C[C@@H](C(=O)N[C@@H]([C@H]2O[C@H](SC)[C@H](O)[C@@H](O)[C@H]2O)[C@H](C)Cl)N(C)C1 [CLINDAMYCIN] | 0.06 (≈ 0.141 µM) | > 64 | > 64 | > 64 | 0.03 (≈ 0.0706 µM) | > 64 | 0.06 (≈ 0.141 µM) | 1 (≈ 2.35 µM) | 64 (≈ 151 µM) | 0.03 (≈ 0.0706 µM) | 0.06 (≈ 0.141 µM) | > 64 |  |  |  |  |  | 0.06 (≈ 0.141 µM) | 2 (≈ 4.71 µM) | MIC (Streptococcus pneumoniae [29]): 4 µg/mL (≈ 9.41 µM); MIC (Streptococcus pneumoniae [30]): 0.125 µg/mL (≈ 0.294 µM); MIC (Streptococcus pyogenes [31]): > 64 µg/mL; MIC (Streptococcus pyogenes [32]): 0.5 µg/mL (≈ 1.18 µM) |
